ChEMBL document CHEMBL1926537, “Catalytic inhibition of eukaryotic topoisomerases I and II by flavonol glycosides extracted from Vicia faba and Lotus edulis” (J Nat Prod, 2011)
The source made the active and inactive calls. The rule behind the calls is not given here.

Assays:
[1] = molecular target: T1, DNA topoisomerase 2-alpha (Homo sapiens, UniProt P11388); experiment: Inhibition of human topoisomerase 2-mediated relation of supercoiled DNA after 60 mins
[2] = molecular target: T1, DNA topoisomerase 2-alpha; experiment: Inhibition of human topoisomerase 2-mediated relation of supercoiled DNA at 500 uM after 60 mins
[3] = molecular target: T1, DNA topoisomerase 2-alpha; experiment: Inhibition of human topoisomerase 2-mediated relation of supercoiled DNA at 100 to 1000 uM after 60 mins
[4] = molecular target: T1, DNA topoisomerase 2-alpha; experiment: Inhibition of human topoisomerase 2-mediated relation of supercoiled DNA at 400 uM after 60 mins
[5] = molecular target: T1, DNA topoisomerase 2-alpha; experiment: Inhibition of human topoisomerase 2-mediated relation of supercoiled DNA at 800 uM after 60 mins
[6] = molecular target: T2, DNA topoisomerase 1 (Homo sapiens) (UniProt P11387); experiment: Inhibition of human topoisomerase 1-mediated relation of supercoiled DNA at 500 uM after 45 mins
T2 sequence (whole entry): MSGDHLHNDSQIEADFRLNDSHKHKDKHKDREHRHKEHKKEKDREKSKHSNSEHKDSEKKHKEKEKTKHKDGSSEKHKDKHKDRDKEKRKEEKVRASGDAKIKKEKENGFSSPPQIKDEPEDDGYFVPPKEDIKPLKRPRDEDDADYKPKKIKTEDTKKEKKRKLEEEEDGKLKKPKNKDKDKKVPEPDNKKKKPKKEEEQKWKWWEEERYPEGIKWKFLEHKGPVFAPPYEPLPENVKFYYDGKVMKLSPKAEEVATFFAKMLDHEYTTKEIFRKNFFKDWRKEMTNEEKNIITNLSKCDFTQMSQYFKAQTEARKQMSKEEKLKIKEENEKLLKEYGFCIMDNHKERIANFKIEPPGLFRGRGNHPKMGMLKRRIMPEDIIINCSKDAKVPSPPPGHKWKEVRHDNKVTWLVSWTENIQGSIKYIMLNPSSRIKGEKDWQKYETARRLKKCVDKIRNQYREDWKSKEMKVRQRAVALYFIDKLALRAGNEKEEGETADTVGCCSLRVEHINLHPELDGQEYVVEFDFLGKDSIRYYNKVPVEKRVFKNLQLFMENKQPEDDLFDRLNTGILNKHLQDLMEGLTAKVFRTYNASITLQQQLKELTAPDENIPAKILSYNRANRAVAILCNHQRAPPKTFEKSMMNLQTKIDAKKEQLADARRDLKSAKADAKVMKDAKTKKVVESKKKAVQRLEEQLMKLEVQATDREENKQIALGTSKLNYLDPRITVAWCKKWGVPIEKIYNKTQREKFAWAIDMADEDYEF
Outline: (§1)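 Screened at 500 μM, then 100–500 μM. Read-out is 0.8% agarose gel with ethidium stain and densitometry of the supercoiled fraction. IC50 is the 50% inhibition of relaxation; triplicate, mean ± SEM.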

[7] = molecular target: T3, DNA topoisomerase 1 (Homo sapiens, UniProt P11387); experiment: Inhibition of human topoisomerase 1-mediated relation of supercoiled DNA after 45 mins; outline: as §1
T3 sequence (P11387 whole entry): T2 sequence (whole entry)

[8] = tested on: Triticum aestivum; experiment: Inhibition of wheat germ topoisomerase 1-mediated relaxation of supercoiled DNA at 500 uM after 45 mins
Outline: (§2)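 Tested at 500 μM, then 75–1000 μM. Percent inhibition derived from the supercoiled fraction on 0.8% agarose gels stained with ethidium; IC50 at 50% inhibition of relaxation; triplicate, mean ± SEM.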

[9] = Inhibition of wheat germ topoisomerase 1-mediated relaxation of supercoiled DNA after 45 mins; parameters: species or system Triticum aestivum; outline: as §2
[10] = tested on: MCF7; experiment: Growth inhibition of human MCF7 cells at 100 uM after 48 hrs by XTT assay; type: functional; conditions: MCF7, 48 h, read-out: GI
Outline: (§3)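 XTT assay; HeLa, MCF7 and HepG2 seeded at 1.5 × 104, 2 × 104 and 3.5 × 10^4 cells/well in DMEM with 10% heat-inactivated FBS and penicillin/streptomycin, grown 24 h at 37 °C in 5% CO2. Compound added in DMEM-PS (100–500 μM) for 48 h, then XTT 4 h; OD at 450 nm, reference 650 nm. Etoposide 100 μM positive control; mean ± SEM.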

[11] = tested on: HeLa; experiment: Growth inhibition of human HeLa cells at 100 uM after 48 hrs by XTT assay; type: functional; conditions: read-out: GI; outline: as §3
[12] = tested on: HepG2; experiment: Growth inhibition of human HepG2 cells at 100 uM after 48 hrs by XTT assay; type: functional; conditions: HepG2, 48 h, read-out: GI; outline: as §3
[13] = tested on: Triticum aestivum; experiment: Inhibition of wheat germ topoisomerase 1-mediated relaxation of supercoiled DNA at 1000 uM after 45 mins; outline: as §2
[14] = molecular target: T1, DNA topoisomerase 2-alpha; experiment: Inhibition of human topoisomerase 2-mediated relation of supercoiled DNA at 100 uM after 60 mins
[15] = tested on: MCF7; experiment: Growth inhibition of human MCF7 cells after 48 hrs by XTT assay; type: functional, cell-based; conditions: MCF7, 48 h; outline: as §3
[16] = tested on: HepG2; experiment: Growth inhibition of human HepG2 cells after 48 hrs by XTT assay; type: functional, cell-based; conditions: HepG2, 48 h; outline: as §3
[17] = tested on: HeLa; experiment: Growth inhibition of human HeLa cells after 48 hrs by XTT assay; type: functional, cell-based; outline: as §3
[18] = tested on: Triticum aestivum; experiment: Inhibition of wheat germ topoisomerase 1-mediated relaxation of supercoiled DNA at 75 uM after 45 mins; outline: as §2
[19] = molecular target: T2, DNA topoisomerase 1 (Homo sapiens); experiment: Inhibition of human topoisomerase 1-mediated relation of supercoiled DNA at 100 uM after 45 mins; outline: as §1

T1 sequence (P11388 whole entry): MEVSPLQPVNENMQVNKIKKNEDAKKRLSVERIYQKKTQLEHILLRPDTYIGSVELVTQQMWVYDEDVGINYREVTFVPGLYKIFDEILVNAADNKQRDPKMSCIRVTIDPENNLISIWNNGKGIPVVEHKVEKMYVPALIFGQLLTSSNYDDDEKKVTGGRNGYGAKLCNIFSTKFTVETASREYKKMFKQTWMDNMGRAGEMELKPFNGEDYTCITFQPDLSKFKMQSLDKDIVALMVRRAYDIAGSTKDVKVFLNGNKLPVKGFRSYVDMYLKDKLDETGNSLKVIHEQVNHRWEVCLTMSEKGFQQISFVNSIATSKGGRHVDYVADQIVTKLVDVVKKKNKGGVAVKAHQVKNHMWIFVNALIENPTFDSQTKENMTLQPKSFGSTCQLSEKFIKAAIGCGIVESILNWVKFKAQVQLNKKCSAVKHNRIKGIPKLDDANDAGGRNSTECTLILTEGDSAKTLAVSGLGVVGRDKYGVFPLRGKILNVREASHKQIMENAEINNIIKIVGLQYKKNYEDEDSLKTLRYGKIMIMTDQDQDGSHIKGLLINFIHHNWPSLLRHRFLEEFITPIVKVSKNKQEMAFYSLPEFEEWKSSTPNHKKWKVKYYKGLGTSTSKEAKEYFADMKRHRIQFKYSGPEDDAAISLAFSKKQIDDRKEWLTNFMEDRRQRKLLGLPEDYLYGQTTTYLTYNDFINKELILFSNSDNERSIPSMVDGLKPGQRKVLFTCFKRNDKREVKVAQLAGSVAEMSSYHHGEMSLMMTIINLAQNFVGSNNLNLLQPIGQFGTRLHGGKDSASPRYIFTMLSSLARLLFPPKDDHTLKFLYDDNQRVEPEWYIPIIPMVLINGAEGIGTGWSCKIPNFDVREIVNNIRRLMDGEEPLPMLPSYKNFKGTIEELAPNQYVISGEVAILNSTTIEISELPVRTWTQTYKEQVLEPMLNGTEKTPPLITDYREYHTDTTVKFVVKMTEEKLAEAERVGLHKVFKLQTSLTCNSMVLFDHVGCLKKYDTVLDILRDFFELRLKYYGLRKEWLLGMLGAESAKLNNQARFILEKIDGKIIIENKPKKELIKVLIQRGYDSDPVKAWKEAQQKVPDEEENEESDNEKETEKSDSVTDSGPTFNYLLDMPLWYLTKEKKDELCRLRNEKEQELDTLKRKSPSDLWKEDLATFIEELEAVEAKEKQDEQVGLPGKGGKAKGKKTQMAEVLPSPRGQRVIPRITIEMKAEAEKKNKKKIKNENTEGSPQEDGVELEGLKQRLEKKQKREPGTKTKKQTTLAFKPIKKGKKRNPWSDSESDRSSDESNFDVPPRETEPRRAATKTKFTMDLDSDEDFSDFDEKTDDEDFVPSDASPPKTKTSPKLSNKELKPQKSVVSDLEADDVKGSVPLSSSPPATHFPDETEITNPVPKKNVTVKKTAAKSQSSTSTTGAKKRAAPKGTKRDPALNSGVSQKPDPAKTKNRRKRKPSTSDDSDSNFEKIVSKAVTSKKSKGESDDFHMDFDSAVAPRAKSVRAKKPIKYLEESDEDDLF

Row | SMILES | IC50 [1] [µM] | inhibition [2] | inhibition [3] | inhibition [6] | IC50 [7] [µM] | inhibition [8] | IC50 [9] [µM] | further results
1 | C[C@@H]1O[C@@H](Oc2cc(O)c3c(=O)c(O[C@H]4OC[C@@](O)(CO)[C@@H]4O)c(-c4ccc(O)cc4)oc3c2)[C@H](O)[C@H](O)[C@H]1O | 550 | Active | Dose-dependent effect | – | – | – | – | inhibition [4]: 44%; inhibition [5]: 80%
2 | C[C@@H]1O[C@@H](Oc2cc(O)c3c(=O)c(O[C@@H]4OC[C@H](O)[C@H](O)[C@H]4O)c(-c4ccc(O)cc4)oc3c2)[C@H](O)[C@H](O)[C@H]1O | 330 | Active | Dose-dependent effect | Active | 250 | Active | 240 | –
3 | C[C@@H]1O[C@@H](Oc2cc(O)c3c(=O)c(O[C@@H]4O[C@H](CO)[C@H](O)[C@H](O)[C@H]4O[C@@H]4O[C@@H](C)[C@H](O)[C@@H](O)[C@H]4O)c(-c4ccc(O)cc4)oc3c2)[C@H](O)[C@H](O)[C@H]1O | – | Active | – | Active | 260 | Active | 150 | –
4 | C[C@@H]1O[C@@H](Oc2cc(O)c3c(=O)c(O[C@@H]4O[C@H](CO)[C@@H](O)[C@H](O)[C@H]4O[C@@H]4O[C@@H](C)[C@H](O)[C@@H](O)[C@H]4O)c(-c4ccc(O)cc4)oc3c2)[C@H](O)[C@H](O)[C@H]1O | – | Active | – | Active | 220 | – | – | –
5 | COc1cc([C@@H]2c3cc4c(cc3[C@@H](O[C@@H]3O[C@@H]5CO[C@@H](C)O[C@H]5[C@H](O)[C@H]3O)[C@H]3COC(=O)[C@H]23)OCO4)cc(OC)c1O [ETOPOSIDE] | – | – | – | – | – | – | – | inhibition of growth at 100 µM [10]: 100%; inhibition of growth at 100 µM [11]: 100%; inhibition of growth at 100 µM [12]: 100%

Further lines, with some results ahead:

Row | IC50 [1] [µM] | inhibition [2] | inhibition [3] | inhibition [6] | IC50 [7] [µM] | inhibition [8] | IC50 [9] [µM] | SMILES | further results
6 | 240 | 88% | Dose-dependent effect | Active | 150 | Active | 120 | CC(=O)OC[C@]1(O)CO[C@H](Oc2c(-c3ccc(O)cc3)oc3cc(O[C@@H]4O[C@@H](C)[C@H](O)[C@@H](O)[C@H]4O)cc(O)c3c2=O)[C@H]1O | inhibition [13]: 99%; inhibition [14]: 22%; IC50 [15]: 350 µM; IC50 [16]: 410 µM; IC50 [17]: 350 µM; inhibition [18]: 44%
7 | 600 | Active | Dose-dependent effect | 94% | 110 | Active | 350 | C[C@@H]1O[C@@H](Oc2cc(O)c3c(=O)c(O[C@@H]4O[C@H](CO)[C@@H](O)[C@H](O)[C@H]4O)c(-c4ccc(O)cc4)oc3c2)[C@H](O)[C@H](O)[C@H]1O | inhibition [19]: 45%
8 | – | Active | – | Active | 180 | Active | 200 | C[C@@H]1O[C@@H](Oc2cc(O)c3c(=O)c(O[C@@H]4O[C@H](CO)[C@H](O)[C@H](O)[C@H]4O)c(-c4ccc(O)cc4)oc3c2)[C@H](O)[C@H](O)[C@H]1O | –
